Reference: ChEMBL document CHEMBL1147759, “Substituted indanylacetic acids as PPAR-alpha-gamma activators” (Bioorg Med Chem Lett, 2006)

Assays:
Mus musculus [1] = assay: Increase in serum HDL in male hApoA1 mice administered at 30 mg/kg, po; assay type: functional
How it was run: (§1)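 Male hApoA1 transgenic mice, n = 16 per group, had ad lib water and chow. They were dosed by oral gavage once daily for eight days in 0.5% methylcellulose vehicle, with vehicle controls. Serum lipid changes are compared with vehicle.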

Mus musculus [2] = assay: Decrease in serum triglyceride level in male hApoA1 mice administered at 10 mg/kg; assay type: functional; set-up: scale not given: the % may be the effect or the level left; how it was run: as §1
[3] = Cmax in male hApoA1 transgenic mice administered at 3 mg/kg, po; assay type: ADME, organism-based; set-up: dose 3 mg/kg, route oral; conditions: mouse, in vivo
[4] = target: T1, Peroxisome proliferator-activated receptor gamma (Homo sapiens, UniProt P37231); assay: Activity against PPAR gamma in human by FRET assay
T1 sequence (P37231 whole entry): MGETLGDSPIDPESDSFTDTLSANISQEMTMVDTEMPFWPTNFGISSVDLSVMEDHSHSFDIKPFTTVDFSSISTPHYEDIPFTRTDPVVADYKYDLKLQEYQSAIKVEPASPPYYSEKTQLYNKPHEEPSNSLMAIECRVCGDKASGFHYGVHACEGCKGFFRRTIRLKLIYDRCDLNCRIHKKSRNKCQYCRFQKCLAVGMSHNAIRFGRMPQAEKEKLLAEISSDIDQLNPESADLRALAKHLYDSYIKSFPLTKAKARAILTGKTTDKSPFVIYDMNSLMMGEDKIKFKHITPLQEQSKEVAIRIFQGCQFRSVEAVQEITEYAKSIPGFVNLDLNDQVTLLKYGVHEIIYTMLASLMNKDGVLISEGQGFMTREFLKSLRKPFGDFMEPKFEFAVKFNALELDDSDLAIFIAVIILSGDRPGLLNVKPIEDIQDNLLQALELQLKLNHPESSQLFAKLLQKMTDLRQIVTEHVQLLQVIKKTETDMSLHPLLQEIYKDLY

[5] = Cmax in male db/db mice administered at 3 mg/kg, po; assay type: ADME, organism-based; set-up: dose 3 mg/kg, route oral; conditions: mouse, in vivo
Mus musculus [6] = assay: Decrease in blood glucose level in male db/db mice administered at 10 mg/kg, po; assay type: functional; set-up: scale not given: the % may be the effect or the level left
How it was run: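 Given by oral gavage once daily for 14 days in 0.5% methylcellulose vehicle, with vehicle-dosed controls. After the last dose the mice were euthanized and blood was collected for glucose measurement. The decrease is expressed relative to vehicle.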

Mus musculus [7] = assay: Decrease in serum triglyceride level in male hApoA1 mice administered at 30 mg/kg; assay type: functional; set-up: scale not given: the % may be the effect or the level left; how it was run: as §1
[8] = AUC in male db/db mice administered at 3 mg/kg, po; assay type: ADME, organism-based; set-up: dose 3 mg/kg, route oral; conditions: mouse, plasma
Mus musculus [9] = assay: Increase in serum HDL in male hApoA1 mice administered at 10 mg/kg, po; assay type: functional; how it was run: as §1
[10] = AUC in male hApoA1 transgenic mice administered at 3 mg/kg, po; assay type: ADME, organism-based; set-up: dose 3 mg/kg, route oral; conditions: mouse, plasma
[11] = target: T2, Peroxisome proliferator-activated receptor alpha (Homo sapiens, UniProt Q07869); assay: Activity against PPAR alpha in human by FRET assay
T2 sequence (Q07869 whole entry): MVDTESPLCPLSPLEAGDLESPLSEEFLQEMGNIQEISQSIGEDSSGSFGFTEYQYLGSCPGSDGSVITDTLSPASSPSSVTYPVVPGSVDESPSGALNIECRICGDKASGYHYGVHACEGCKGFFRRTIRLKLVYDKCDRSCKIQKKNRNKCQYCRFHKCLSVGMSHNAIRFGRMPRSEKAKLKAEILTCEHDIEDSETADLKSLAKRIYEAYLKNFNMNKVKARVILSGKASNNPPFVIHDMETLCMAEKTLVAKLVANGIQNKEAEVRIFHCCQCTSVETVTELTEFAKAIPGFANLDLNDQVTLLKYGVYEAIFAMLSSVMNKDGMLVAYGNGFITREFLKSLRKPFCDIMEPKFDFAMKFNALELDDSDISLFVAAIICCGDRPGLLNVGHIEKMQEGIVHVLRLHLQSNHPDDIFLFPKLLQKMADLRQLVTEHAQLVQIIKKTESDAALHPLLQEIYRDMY
How it was run: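 Human PPAR-α ligand-binding domain (GST-tagged), incubated with compound, europium-labelled anti-GST antibody, biotinylated CREB-binding protein co-activator and streptavidin-APC. Time-resolved FRET read with excitation at 340 nm and emission at 615 and 640 nm. EC50 taken as the mean of at least three experiments.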

CC[C@H](C(=O)O)[C@@H]1CCc2cc(OCCc3nc(-c4ccc(C)cc4)oc3C)ccc21
Activity (Mus musculus [1]): 30% | Activity (Mus musculus [2]): 45% | Cmax [3]: 2550 ng/mL | EC50 [4]: 0.03 µM | Cmax [5]: 2980 ng/mL | Activity (Mus musculus [6]): 45% | Activity (Mus musculus [7]): 60% | AUC [8]: 11600 ng·h/mL | Activity (Mus musculus [9]): 15% | AUC [10]: 8060 ng·h/mL | EC50 [11]: 0.078 µM

CCC(C(=O)O)C1CCc2cc(OCCc3nc(-c4cccc5ccccc45)oc3C)ccc21 (centres undefined)
EC50 [4]: 0.113 µM | EC50 [11]: 0.451 µM

COC(C(=O)O)C1CCc2cc(OCCc3nc(-c4ccccc4)oc3C)ccc21 (centres undefined)
EC50 [4]: 0.045 µM | EC50 [11]: 0.67 µM

CCC(C(=O)O)C1CCc2cc(OCCc3nc(-c4ccc(Cl)cc4Cl)oc3C)ccc21 (centres undefined)
EC50 [4]: 0.738 µM | EC50 [11]: 5.48 µM

CCC(C(=O)O)C1CCc2cc(OCCc3nc(-c4ccco4)oc3C)ccc21 (centres undefined)
EC50 [4]: 0.396 µM | EC50 [11]: 0.745 µM

Cc1oc(-c2ccccc2)nc1CCOc1ccc2c(c1)CCC2C(C(=O)O)C(=O)O (centres undefined)
EC50 [4]: 1.86 µM | EC50 [11]: > 10 µM

CCC(C(=O)O)C1CCc2cc(OCCc3nc(-c4ccccc4)oc3C)c(-c3ccc(OC)cc3)cc21 (centres undefined)
EC50 [4]: 0.124 µM | EC50 [11]: 0.023 µM

CC[C@H](C(=O)O)[C@@H]1CCc2cc(OCCc3nc(-c4ccc(Cl)c(Cl)c4)oc3C)ccc21
EC50 [4]: 0.046 µM | EC50 [11]: 0.057 µM

CCC(C(=O)O)C1CCc2cc(OCCc3nc(-c4ccc(C)c(F)c4)oc3C)ccc21 (centres undefined)
EC50 [4]: 0.043 µM | EC50 [11]: 0.046 µM

CCOC(C(=O)O)C1CCc2cc(OCCc3nc(-c4ccccc4)oc3C)ccc21 (centres undefined)
EC50 [4]: 0.012 µM | EC50 [11]: 0.5 µM

CCC(C(=O)O)C1CCc2cc(OCCc3nc(-c4ccc(C)c(C)c4)oc3C)ccc21 (centres undefined)
EC50 [4]: 0.032 µM | EC50 [11]: 0.038 µM

CCC(C(=O)O)C1CCc2cc(OCCc3nc(-c4ccccc4F)oc3C)ccc21 (centres undefined)
EC50 [4]: 0.049 µM | EC50 [11]: 0.559 µM

CCC(C(=O)O)C1CCc2cc(OCCc3nc(-c4cc(C(F)(F)F)cc(C(F)(F)F)c4)oc3C)ccc21 (centres undefined)
EC50 [4]: 0.247 µM | EC50 [11]: 1.17 µM

CCC(C(=O)O)C1CCc2cc(OCCc3nc(-c4ccc(F)cc4)oc3C)ccc21 (stereo in doubt; 54)
EC50 [4]: 0.059 µM | EC50 [11]: 0.137 µM

CCC(C(=O)O)C1CCc2cc(OCCc3nc(-c4ccc(OC)c(OC)c4)oc3C)ccc21 (centres undefined)
EC50 [4]: 0.084 µM | EC50 [11]: 1.13 µM

CCC(C(=O)O)C1CCc2cc(OCCc3nc(-c4ccccc4)oc3C)c(C(C)=O)cc21 (centres undefined)
EC50 [4]: > 10 µM | EC50 [11]: 0.327 µM

CCC(C(=O)O)C1CCc2cc(OCCc3nc(-c4c(F)cccc4F)oc3C)ccc21 (centres undefined)
EC50 [4]: 0.368 µM | EC50 [11]: 0.523 µM

CC[C@@H](C(=O)O)[C@H]1CCc2cc(OCCc3nc(-c4ccccc4)oc3C)ccc21
EC50 [4]: 0.605 µM | EC50 [11]: > 10 µM

CCC(C(=O)O)C1CCc2cc(OCCc3nc(-c4cccc(F)c4)oc3C)ccc21 (centres undefined)
EC50 [4]: 0.061 µM | EC50 [11]: 0.336 µM

CCC(C(=O)O)C1CCc2cc(OCCc3nc(-c4ccc5c(c4)OCO5)oc3C)ccc21 (centres undefined)
EC50 [4]: 0.014 µM | EC50 [11]: 0.354 µM

CCC(C(=O)O)C1CCc2cc(OCCc3nc(-c4ccc(C(C)(C)C)cc4)oc3C)ccc21 (centres undefined)
EC50 [4]: 0.019 µM | EC50 [11]: 0.24 µM

CCC(C(=O)O)C1CCc2cc(OCCc3nc(-c4ccc(C)cc4)oc3C)ccc21 (centres undefined)
EC50 [4]: 0.045 µM | EC50 [11]: 0.065 µM

Cc1oc(-c2ccccc2)nc1CCOc1ccc2c(c1)CCC2C(C)(C)C(=O)O (centres undefined)
EC50 [4]: 5.64 µM | EC50 [11]: 6 µM

CCC(C(=O)O)C1CCc2cc(OCCc3nc(-c4ccc(C(F)(F)F)cc4)oc3C)ccc21 (centres undefined)
EC50 [4]: 0.205 µM | EC50 [11]: 0.058 µM

CCC(C(=O)O)C1CCc2cc(OCc3nc(-c4ccccc4)oc3C(F)(F)F)ccc21 (centres undefined)
EC50 [4]: > 10 µM | EC50 [11]: 1 µM

CCc1ccc(-c2nc(CCOc3ccc4c(c3)CCC4C(CC)C(=O)O)c(C)o2)cc1 (centres undefined)
EC50 [4]: 0.04 µM | EC50 [11]: 0.109 µM

CCC(C(=O)O)C1CCc2cc(OCCc3nc(-c4cccc(C(F)(F)F)c4)oc3C)ccc21 (centres undefined)
EC50 [4]: 0.021 µM | EC50 [11]: 0.171 µM

CCC(C(=O)O)C1CCc2cc(OCCc3nc(-c4ccc(Cl)cc4)oc3C)ccc21 (centres undefined)
EC50 [4]: 0.206 µM | EC50 [11]: 0.092 µM

CCOC(=O)C(C(=O)O)C1CCc2cc(OCCc3nc(-c4ccccc4)oc3C)ccc21 (centres undefined)
EC50 [4]: 0.068 µM | EC50 [11]: 0.308 µM

CCC(C(=O)O)C1CCc2cc(OCCc3nc(-c4ccccc4)oc3C(C)C)ccc21 (centres undefined)
EC50 [4]: 0.347 µM | EC50 [11]: > 10 µM
